According to ChEMBL document CHEMBL1155448, “(3-Phenylsulfonylcycloalkano[e and d]pyrazolo[1,5-a]pyrimidin-2-yl)amines: potent and selective antagonists of the serotonin 5-HT6 receptor” (J Med Chem, 2010):

Key:
[1] = molecular target: 5-hydroxytryptamine receptor 2B (Homo sapiens, UniProt P41595); assay: Antagonist activity at human 5HT2B receptor expressed in HEK293 cells assessed as inhibition of alpha-Me-serotonin-induced intracellular calcium mobilization by spectrophotometry; format: functional, cell-based
5-hydroxytryptamine receptor 2B, sequence (P41595 whole entry): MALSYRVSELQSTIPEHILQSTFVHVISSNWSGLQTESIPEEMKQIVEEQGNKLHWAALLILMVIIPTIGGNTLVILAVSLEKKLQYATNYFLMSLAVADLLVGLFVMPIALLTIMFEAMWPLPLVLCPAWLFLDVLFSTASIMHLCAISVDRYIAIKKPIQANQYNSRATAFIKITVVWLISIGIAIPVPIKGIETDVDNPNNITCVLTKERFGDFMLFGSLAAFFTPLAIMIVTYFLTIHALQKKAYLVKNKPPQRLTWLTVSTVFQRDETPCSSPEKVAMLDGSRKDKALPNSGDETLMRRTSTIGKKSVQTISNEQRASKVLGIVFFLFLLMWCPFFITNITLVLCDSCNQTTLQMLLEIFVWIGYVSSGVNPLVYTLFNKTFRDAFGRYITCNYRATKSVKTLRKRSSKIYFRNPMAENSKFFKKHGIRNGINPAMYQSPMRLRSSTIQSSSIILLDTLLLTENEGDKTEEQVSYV
Summary of the method: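 Tetracycline-induced T-Rex 5-HT2B HEK cells, Fura-2AM loaded (4 μM, 30 min, room temp, dark), suspended at (3-4) × 10⁶ cells/mL, diluted into HEPES-buffered saline with 1.8 mM CaCl₂ in stirred cuvette. Compound added after 20-30 s baseline, then serotonin challenge; Fura-2 ratio 340/380 nm excitation, 510 nm emission. Ki from concentration-dependent inhibition; geometric mean of three to four experiments, duplicate curves.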

[2] = molecular target: T1, 5-hydroxytryptamine receptor 6 (Homo sapiens, UniProt P50406); assay: Antagonist activity at human 5HT6 receptor expressed in HEK293 cells assessed as inhibition of serotonin-induced cAMP release; format: functional, cell-based
T1 sequence (P50406 whole entry): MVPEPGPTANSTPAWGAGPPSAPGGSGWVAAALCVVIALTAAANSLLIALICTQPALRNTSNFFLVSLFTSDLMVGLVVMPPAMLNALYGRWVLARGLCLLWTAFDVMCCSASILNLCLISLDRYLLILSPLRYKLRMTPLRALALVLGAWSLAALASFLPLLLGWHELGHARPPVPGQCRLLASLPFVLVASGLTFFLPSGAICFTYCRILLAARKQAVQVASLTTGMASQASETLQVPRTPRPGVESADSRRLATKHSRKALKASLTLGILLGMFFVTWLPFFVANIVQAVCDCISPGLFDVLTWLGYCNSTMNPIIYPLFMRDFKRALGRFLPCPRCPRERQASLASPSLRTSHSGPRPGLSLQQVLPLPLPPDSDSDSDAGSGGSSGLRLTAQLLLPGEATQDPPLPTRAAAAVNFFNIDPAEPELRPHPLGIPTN
Summary of the method: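 Tetracycline-induced T-Rex 5-HT6 HEK cells in HBSS with 1 mM MgCl₂, 1 mM CaCl₂, 5 mM HEPES pH 7.4, 100 μM IBMX; compounds 15 min (0.1% DMSO final), then serotonin 10 nM final for 30 min at room temp. cAMP by LANCE TR-FRET. Ki from concentration-dependent inhibition; geometric mean of three to four independent experiments, each curve in duplicate.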

hERG (KCNH2) [3] = molecular target: T2, hERG (KCNH2) (Homo sapiens, UniProt Q12809); assay: Inhibition of human ERG expressed in […] cells at 3 uM after 3 to 8 mins by voltage clamp assay; format: cell-based; settings: HEK297 cells that express human ERG
T2 sequence (Q12809 whole entry): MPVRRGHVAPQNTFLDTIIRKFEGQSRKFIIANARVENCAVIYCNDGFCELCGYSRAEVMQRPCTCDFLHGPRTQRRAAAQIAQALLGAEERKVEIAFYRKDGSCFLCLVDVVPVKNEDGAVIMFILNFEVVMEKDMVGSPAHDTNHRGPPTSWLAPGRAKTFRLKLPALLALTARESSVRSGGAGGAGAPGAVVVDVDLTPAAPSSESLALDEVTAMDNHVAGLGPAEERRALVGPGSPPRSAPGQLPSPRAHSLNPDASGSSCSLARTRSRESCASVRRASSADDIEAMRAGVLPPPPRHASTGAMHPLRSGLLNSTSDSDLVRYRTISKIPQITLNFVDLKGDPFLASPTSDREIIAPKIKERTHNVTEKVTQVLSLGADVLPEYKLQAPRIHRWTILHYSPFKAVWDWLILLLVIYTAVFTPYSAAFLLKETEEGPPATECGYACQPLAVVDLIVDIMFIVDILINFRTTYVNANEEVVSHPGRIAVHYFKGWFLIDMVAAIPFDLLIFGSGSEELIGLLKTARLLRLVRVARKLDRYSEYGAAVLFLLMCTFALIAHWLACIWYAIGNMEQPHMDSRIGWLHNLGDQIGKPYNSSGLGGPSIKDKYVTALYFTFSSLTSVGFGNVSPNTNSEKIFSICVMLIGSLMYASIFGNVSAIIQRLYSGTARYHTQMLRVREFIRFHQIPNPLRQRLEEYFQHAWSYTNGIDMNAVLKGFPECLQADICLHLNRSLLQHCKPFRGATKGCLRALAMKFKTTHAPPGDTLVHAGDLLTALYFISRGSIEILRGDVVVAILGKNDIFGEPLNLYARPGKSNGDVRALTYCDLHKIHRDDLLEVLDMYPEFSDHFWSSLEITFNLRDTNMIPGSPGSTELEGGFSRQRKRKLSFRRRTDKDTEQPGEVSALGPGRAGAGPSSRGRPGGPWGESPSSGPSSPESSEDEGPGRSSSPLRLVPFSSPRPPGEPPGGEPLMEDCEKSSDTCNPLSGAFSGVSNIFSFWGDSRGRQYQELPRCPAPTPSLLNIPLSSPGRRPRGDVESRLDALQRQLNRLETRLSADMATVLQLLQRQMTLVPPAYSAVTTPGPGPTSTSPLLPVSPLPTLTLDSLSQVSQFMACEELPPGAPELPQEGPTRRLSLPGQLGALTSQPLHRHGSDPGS
Summary of the method: (§1)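 Automated whole-cell voltage clamp at 25 °C on HEK cells stably expressing human hERG; K-based intracellular (pH 7.2), Na-based extracellular (pH 7.4) solutions. 2 s pulses to +20 mV, 15 s interpulse; compound until steady current (3-8 min), washout, 10 μM cisapride control. Percent of vehicle tail current; triplicate, mean ± SEM at highest concentration.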

hERG (KCNH2) [4] = molecular target: T2, hERG (KCNH2); assay: Inhibition of human ERG expressed in […] cells at 10 uM after 3 to 8 mins by voltage clamp assay; format: cell-based; settings: HEK297 cells that express human ERG; summary of the method: as §1
hERG (KCNH2) [5] = molecular target: T2, hERG (KCNH2); assay: Inhibition of human ERG expressed in […] cells at 90 uM after 3 to 8 mins by voltage clamp assay; format: cell-based; settings: […] cells that express human ERG; summary of the method: as §1
[6] = molecular target: T1, 5-hydroxytryptamine receptor 6; assay: Displacement of [3H]lysergic acid diethylamide from human recombinant 5HT6 receptor expressed in human HeLa cells; format: cell-based
Summary of the method: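 Ki from concentration-dependent displacement of [3H]lysergic acid diethylamide in a contracted radioligand binding assay; each curve measured in duplicate.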

[7] = molecular target: T1, 5-hydroxytryptamine receptor 6; assay: Antagonist activity at 5HT6 receptor; format: functional
Summary of the method: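 Human 5-HT6R expressed in HEK293 cells (T-Rex, tetracycline-induced a day before). Compounds preincubated 15 min in HBSS with 1 mM MgCl2, 1 mM CaCl2, 5 mM HEPES pH 7.4, 100 μM IBMX, 0.1% DMSO final. Serotonin then added to 10 nM final, 30 min at room temperature. cAMP measured by LANCE TR-FRET. Ki from concentration-dependent inhibition, geometric mean of 3-4 experiments, duplicate curves.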

CNc1nn2cc3c(nc2c1S(=O)(=O)c1ccccc1)CCCC3
Ki [1]: 169 nM | Ki [2]: 0.542 nM

CNc1nn2c(C)c3c(nc2c1S(=O)(=O)c1ccccc1)CCCC3
inhibition at 3 µM (hERG (KCNH2) [3]): 12.5%

CNc1nn2c3c(cnc2c1S(=O)(=O)c1ccccc1)CCCC3
Ki [1]: 153 nM | Ki [2]: 0.259 nM

CNc1nn2c3c(c(C)nc2c1S(=O)(=O)c1ccccc1)CCC3
Ki [1]: 188 nM | inhibition at 3 µM (hERG (KCNH2) [3]): 4.3% | Ki [2]: 0.413 nM

CNc1nn2c3c(c(C)nc2c1S(=O)(=O)c1ccccc1)CCCC3
inhibition at 10 µM (hERG (KCNH2) [4]): 52.4%

CN(C)c1nn2c3c(cnc2c1S(=O)(=O)c1ccccc1)CCC3
Ki [2]: 28.8 nM

Cc1nc2c(S(=O)(=O)c3ccccc3)c(N(C)C)nn2c2c1CCC2
Ki [2]: 25.5 nM

Cc1nc2c(S(=O)(=O)c3ccccc3)c(N3CCNCC3)nn2c2c1CCC2
Ki [2]: 869 nM

Cc1nc2c(S(=O)(=O)c3ccccc3)c(N3CCNCC3)nn2c2c1CCCC2
Ki [2]: 1760 nM

CNc1nn2c3c(cnc2c1S(=O)(=O)c1ccccc1)CCC3
Ki [1]: 464 nM | inhibition at 90 µM (hERG (KCNH2) [5]): 29.5% | Ki [6]: 0.088 nM | Ki [2]: 0.375 nM

CSc1nn2c3c(c(C)nc2c1S(=O)(=O)c1ccccc1)CCCC3
IC50 [7]: 6 nM
